Measured values of several laboratories.
Each line is one published result; the experiments were not run side by side.
AR: Androgen receptor (AR, Homo sapiens, UniProt P10275)
MMP8: Neutrophil collagenase (MMP8, Homo sapiens, UniProt P22894)

NC(CO)C(=O)N/N=C/c1ccc(O)c(O)c1 (stereo not shown)
inhibition (Genome polyprotein, protease (Coxsackievirus B3, UniProt P03313); enzyme activity, inhibitor, FRET; 50 µM): 55.9%

COc1ccc(S(=O)(=O)N2CCCCC2)cc1C
inhibition (AR; ligand displacement, radioligand; 10 µM): < 30%

Clc1ccc2c(C3CCN(CCc4c[nH]c5ccccc45)CC3)c[nH]c2c1
inhibition (AR; ligand displacement, radioligand; 10 µM): 25%

C#Cc1n[nH]c2c(-c3cn([C@@H](C)c4ccccn4)c(=O)[nH]c3=O)cc(F)cc12
inhibition (cAMP-dependent protein kinase catalytic subunit alpha (PRKACA, Homo sapiens, UniProt P17612); enzyme activity, inhibitor; 0.1 µM): 5.1%

O=C(Nc1cccnn1)N1CCN([C@@H]2CCOc3cc(C(F)(F)F)ccc32)CC1
inhibition (5-hydroxytryptamine receptor 1D (Htr1d, Rattus norvegicus, UniProt P28565); cell-free assay; 20 µM): 4%

Cc1ncc(C)n2nc(/C=C/c3nc(N4CCCC4)cc(N4CCOCC4)n3)nc12
inhibition (cGMP-dependent 3',5'-cyclic phosphodiesterase (PDE2A, Homo sapiens, UniProt O00408); enzyme activity, inhibitor; 10 µM): 38%

N=C(N)c1ccc2cc(OC(=O)c3ccc(N=C(N)N)cc3)ccc2c1
inhibition (MMP8; enzyme activity, inhibitor; 10 µM): 0%

C[C@H](C(=O)N[C@H]1COc2ccccc2[C@@H]1S(C)(=O)=O)c1ccc(F)cc1
inhibition (Carbonic anhydrase 2 (CA2, Homo sapiens, UniProt P00918); enzyme activity, inhibitor; 10 µM): 8%

CC(C)=CCCC1(C)C=Cc2c(O)c3c(c(CC=C(C)C)c2O1)OC12C(=CC4CC1C(C)(C)OC2(C/C=C(/C)C(=O)O)C4O)C3=O (stereo not shown)
inhibition (N-lysine methyltransferase KMT5A (KMT5A, Homo sapiens, UniProt Q9NQR1); cell-free assay; 10 µM): 7%

Cn1cc(-c2cccc(N3CCc4c(sc5c4CC(C)(C)C5)C3=O)c2CO)cc(Nc2ccncn2)c1=O
inhibition (Dual specificity mitogen-activated protein kinase kinase 6 (MAP2K6, Homo sapiens, UniProt P52564); enzyme activity, inhibitor; 1 µM): 11%

CCN(CC)CCCC[C@H](NC(=O)[C@H](CC(C)C)NC(=O)[C@H](C)NC(=O)[C@H](Cc1ccccc1)NC(=O)c1ccc(C(C)(C)C)cc1)C(=O)N[C@@H](CO)C(=O)OC
inhibition (Cholecystokinin receptor type A (CCKAR, Homo sapiens, UniProt P32238); ligand displacement, radioligand; 10 µM): 33%

COc1ccc(S(=O)(=O)N(CC(=O)NO)CC(C)C)cc1
inhibition (MMP8; enzyme activity, inhibitor; 1 µM): 91%

Cn1cc(-c2cc(F)cc(N3CCn4c(cc5c4CCCC5)C3=O)c2CO)cc(Nc2ccc(N3CCN(C4COC4)CC3)cn2)c1=O
inhibition (G protein-coupled receptor kinase 3 (GRK3, Homo sapiens, UniProt P35626); enzyme activity, inhibitor; 0.1 µM): 0%
